Compound activity as filed in PubChem BioAssay.
Compounds with a hit are over-represented: about 2.6% of the library has one in this group of screens.
Rce1 inh = yeast Rce1p protease inhibitors, primary screen, biochemical, fluorescence, cell-free homogeneous | CAAX prenyl protease 2 (Saccharomyces cerevisiae (strain ATCC 204508 / S288c)), Q03530 | yeast membranes, quenched prenylated peptide cleavage fluorescence | calls only | actives 0.27% (n = 290,000);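 active means fall in fluorescence gain of 50% or more versus controls, with final raw signal at or below 3038400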;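 further: plate controls were neutral control wells for no effect and wells lacking membranes for full effect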
VLA-4 inh = inhibition in human VLA-4 binding assay, primary screen, VLA-4 allosteric modulator project, MLPCN library, flow cytometry, VLA-4 expressing cells | Integrin alpha-4 (Homo sapiens), P13612 | ligand binding flow cytometry | inhibition, % (about 7 µM as worked out from the volumes in the protocol) | actives 0.2% (n = 330,000) | AID 2557, 2010; in the data active means inhibition above about 50%
Target sequence (P13612 whole entry, looked up): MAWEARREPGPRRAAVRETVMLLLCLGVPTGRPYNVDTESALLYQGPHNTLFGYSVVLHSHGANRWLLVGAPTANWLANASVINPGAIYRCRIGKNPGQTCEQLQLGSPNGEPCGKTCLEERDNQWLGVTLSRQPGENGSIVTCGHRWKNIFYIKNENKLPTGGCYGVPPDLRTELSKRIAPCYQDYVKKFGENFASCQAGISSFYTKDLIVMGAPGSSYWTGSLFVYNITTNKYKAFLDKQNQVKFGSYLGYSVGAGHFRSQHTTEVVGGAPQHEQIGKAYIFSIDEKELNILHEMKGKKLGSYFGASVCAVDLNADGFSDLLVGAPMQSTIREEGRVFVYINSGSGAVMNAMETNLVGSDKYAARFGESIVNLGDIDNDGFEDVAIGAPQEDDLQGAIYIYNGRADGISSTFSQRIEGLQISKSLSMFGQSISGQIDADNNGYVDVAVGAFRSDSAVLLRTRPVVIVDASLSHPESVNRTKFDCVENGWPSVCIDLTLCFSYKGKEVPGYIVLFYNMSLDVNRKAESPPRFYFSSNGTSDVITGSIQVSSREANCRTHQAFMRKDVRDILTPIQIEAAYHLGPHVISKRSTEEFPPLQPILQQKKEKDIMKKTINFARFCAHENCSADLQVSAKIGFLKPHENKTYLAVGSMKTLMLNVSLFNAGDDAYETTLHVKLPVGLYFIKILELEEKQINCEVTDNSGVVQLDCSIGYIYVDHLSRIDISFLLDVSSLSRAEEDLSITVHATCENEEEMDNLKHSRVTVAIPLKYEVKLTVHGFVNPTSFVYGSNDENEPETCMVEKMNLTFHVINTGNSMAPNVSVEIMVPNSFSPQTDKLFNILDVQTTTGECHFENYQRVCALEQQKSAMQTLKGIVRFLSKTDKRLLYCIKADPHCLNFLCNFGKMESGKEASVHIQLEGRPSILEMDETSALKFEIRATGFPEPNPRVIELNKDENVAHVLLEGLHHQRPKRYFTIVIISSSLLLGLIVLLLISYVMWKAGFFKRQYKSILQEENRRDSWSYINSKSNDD
Platelet DG rel = inhibitors of platelet dense granule secretion, primary screen, cell-based, MLPCN, human platelets. AID 1663, 2009. human platelet-rich plasma, SFLLRN dense granule ATP release, luminescence. actives 0.22% (n = 300,000). inhibition, %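 (compounds screened at 7.5 µM in platelet-rich plasma)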;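 active means mean replicate score, as percent of positive control, at or above 50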
TAAR1 antagonist = human TAAR1 antagonists, primary screen, Fluo-8 calcium fluorescence, CHO RD-HGA16 cells. Trace amine-associated receptor 1 (Homo sapiens), Q96RJ0. antagonist. inhibition, % at 3 µM. actives 1.5% (n = 360,000). AID 624466, 2012;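 active means inhibition above a per-plate cutoff, the mean inhibition of test compounds on that plate plus 3 SD, cut at about 49% in these data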;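 further: 0% = DMSO plus EC80 beta-PEA response and 100% = DMSO alone without agonist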
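test system = CHO RD-HGA16 cells bearing hTAAR1 | replication = singlicate | controls = DMSO-only wells and EC80 β-PEA-stimulated wells | reagent = EC80 β-phenethylamine stimulus | read-out basis = percent inhibition of PEA-evoked calcium signal, max/basal emission ratio | schedule = seeding 17-24 h prior, 75-min 37 °C, 30-min RT dye loading | signal = kinetic Fluo-8 calcium fluorescence measurement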
TAAR1 agonist = human TAAR1 agonists, primary screen, Fluo-8 calcium fluorescence, CHO RD-HGA16 cells; activation, % at 3 µM; actives 0.99% (n = 360,000); vehicle wells 0%, saturating PEA agonist 100%; Trace amine-associated receptor 1 (Homo sapiens), Q96RJ0; AID 624467, 2012;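 active means activation above the mean activation of all test compounds in the run plus 3 SD, cut at about 38% in these data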
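Test system: RD-HGA16 (CHO) cells co-expressing Gα16 and hTAAR1; dosing: one-point dosing at 3 µM (nominal); timing: 17-24 h seeding, 75 min 37 °C dye, 30 min RT; signal: kinetic Fluo-8 calcium fluorescence; read-out basis: % activation relative to PEA EC100 response; controls: DMSO and PEA EC100; replicates: n 1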
nonsel antag count = nonselective antagonists in TAAR1 counter-screen cells, counter-screen for hTAAR1 antagonist project, cell-based, fluorescence, calcium. shares compounds with TAAR1 antagonist. counterscreen cell line, antagonist mode. inhibition, % at 3 µM. actives 77% (n = 2,400). AID 651780, 2012; in the data active means inhibition above about 22%;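 further: CHO-Ga16 host cells stimulated with ATP at an EC80 level; 0% = agonist EC80 plus vehicle and 100% = vehicle without agonist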
TAAR1 antag conf = human TAAR1 antagonists, retest of hits, confirmation, cell-based, fluorescence; inhibition, % at 3 µM; AID 651785, 2012; TAAR1-expressing cells, fluorescence antagonist read-out; actives 40% (n = 2,400); shares compounds with TAAR1 antagonist; in the data active means inhibition above about 49%;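 further: CHO-Ga16 host cells challenged with agonist PEA near its EC80; 0% = agonist at EC80 plus vehicle and 100% = vehicle with no agonist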
Ga16 nonsel ag = calcium activation in Ga16-expressing cells, counter-screen for TAAR1 antagonist project, cell-based, fluorescence; shares compounds with TAAR1 antagonist; agonist counterscreen; activation, % at 3 µM; actives 18% (n = 2,400); AID 651953, 2012; in the data active means activation above about 12%;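 further: 0% = vehicle wells and 100% = saturating stimulus response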
TAAR1 ag counter = TAAR1 activation by candidate antagonists – cell-based, fluorescence, counter-screen for TAAR1 antagonist project; shares compounds with TAAR1 antagonist; hTAAR1 cell line, agonist mode; activation, % at 3 µM; actives 2% (n = 2,400); AID 651955, 2012; in the data active means activation above about 37%;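 further: CHO cells stably expressing TAAR1 with calcium dye readout; 0% = DMSO vehicle and 100% = full agonist response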
Starred values were filed as active, the others as inactive; i = inactive; / = not tested or not shown.

SMILES | Rce1 inh | VLA-4 inh | Platelet DG rel | TAAR1 antagonist | TAAR1 agonist | nonsel antag count | TAAR1 antag conf | Ga16 nonsel ag | TAAR1 ag counter
CC(=O)c1ccc2c(c1)C1C(Cl)C(Sc3ccccc3[N+](=O)[O-])CC1C(c1ccccc1[N+](=O)[O-])N2 (stereo unspecified) | i | 7 | 1 | 58* | 9 | 34* | 46 | 7 | 4
O=C1c2ccccc2C(=O)N1Cc1nc2ccccc2c(=O)n1-c1ccc(Br)cn1 | i | 10 | 3 | -4 | 6 | / | / | / | /
O=P(Nc1cccnc1)(Oc1ccccc1Cl)Oc1ccccc1Cl | i | 5 | 13 | 70* | 10 | 32* | 47 | 7 | 9
CSCCC(c1nnnn1Cc1ccccc1)N1CCC2(CC1)C(=O)NCN2c1ccccc1 (stereo unspecified) | / | / | / | 52* | 13 | 28* | 40 | 7 | 6
O=C1NCN(c2ccccc2)C12CCN(C(c1nnnn1Cc1ccccc1)C1CC1)CC2 (stereo unspecified) | / | / | / | 18 | 4 | / | / | / | /
O=c1[nH]c2ccccc2n1C1CCN(C(CCc2ccccc2)c2nnnn2Cc2ccccc2)CC1 (stereo unspecified) | / | / | / | 55* | 16 | 17 | 42 | 7 | 13
CSCCC(c1nnnn1Cc1ccccc1)N1CCC(n2c(=O)[nH]c3ccccc32)CC1 (stereo unspecified) | / | / | / | 70* | 17 | 22* | 52* | 11 | 29
Cc1cccc(OP(=O)(NCc2ccccc2)Oc2cccc(C)c2)c1 | i | 13 | -4 | 80* | 7 | 34* | 78* | 13* | 23
O=C1NCN(c2ccccc2)C12CCN(C(c1ccccc1)c1nnnn1Cc1ccccc1)CC2 (stereo unspecified) | / | / | / | 53* | 9 | 20 | 30 | 7 | 3
O=C1NCN(c2ccccc2)C12CCN(C(c1ccnc3ccccc13)c1nnnn1-c1ccc3c(c1)OCCO3)CC2 (stereo unspecified) | / | / | / | 59* | 19 | 29* | 43 | 10 | 11
O=C1NCN(c2ccccc2)C12CCN(C(CCc1ccccc1)c1nnnn1Cc1ccccc1)CC2 (stereo unspecified) | / | / | / | 19 | 0 | / | / | / | /
CCn1c(O)c(C=NCCc2c[nH]c3ccccc23)c(=O)[nH]c1=O | i | -3 | -1 | 19 | 6 | / | / | / | /
CC12CC1(C)C(=O)N(c1cc(Cl)cc(Cl)c1)C2=O (stereo unspecified) | / | / | / | 8 | -1 | / | / | / | /
Cc1cccc(OP(=O)(Nc2cccnc2)Oc2cccc(C)c2)c1 | i | 8 | 0 | 39 | 10 | / | / | / | /
Cc1cccc(OP(N)(=O)Oc2cccc(C)c2)c1 | i | 8 | -1 | 6 | 5 | / | / | / | /
COc1ccc(CCN)cc1S(N)(=O)=O | / | / | / | -10 | 1 | / | / | / | /
COC(=O)C1=C(c2ccc(F)cc2OCc2ccccc2)C[C@@H]2CC[C@H]1N2C(=O)NCc1ccc([N+](=O)[O-])cc1 | / | -7 | / | 58* | 6 | 27* | 33 | 2 | -3
CCC1(c2ccccc2)C(=O)NC(=S)NC1=O | / | / | / | -12 | 2 | / | / | / | /
Cc1cccc(C)c1-n1nnnc1C(CCc1ccccc1)N1CCC2(CC1)C(=O)NCN2c1ccccc1 (stereo unspecified) | / | / | / | -18 | 1 | / | / | / | /
